What was measured:
[1] = biological target: T1, ATP-dependent translocase ABCB1 (Homo sapiens, UniProt P08183); assay: Inhibition of human Pgp expressed in mouse L5178Y cells assessed as potentiation of doxorubicin-induced cytotoxicity after 48 hrs by MTT assay; type: cell-based
In short: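 Checkerboard combination with doxorubicin (14.7–0.1 μM) across one axis and 2-fold dilutions of modifier on the other, at a fixed drug ratio. MDR L5178Y cells seeded at 2 × 10^5 cells/mL and incubated 48 h, growth read by MTT. Combination index from the Chou–Talalay median-effect equation at 50% inhibition, using the best combination ratio. CI <1 synergy, =1 additivity, >1 antagonism.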

[2] = biological target: T1, ATP-dependent translocase ABCB1; assay: Inhibition of human Pgp-mediated rhodamine 123 efflux expressed in mouse L5178Y cells assessed as fluorescence activity ratio at 20 uM after 10 mins by flow cytometric analysis; type: cell-based
In short: (§1)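 PAR and MDR L5178Y cells at 2 × 10^6 cells/mL in serum-free McCoy's 5A, compound at 2 or 20 μM. Verapamil 22 μM as positive control, DMSO 2% as solvent control. After 10 min at room temperature, rhodamine-123 added (5.2 μM final) for 20 min at 37 °C. Cells washed twice, resuspended in PBS, and mean FL-1 of 20 000 cells read by flow cytometry. FAR = (MDR treated/untreated)/(PAR treated/untreated).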

[3] = biological target: T1, ATP-dependent translocase ABCB1; assay: Inhibition of human Pgp-mediated rhodamine 123 efflux expressed in mouse L5178Y cells assessed as fluorescence activity ratio at 2 uM after 10 mins by flow cytometric analysis; type: cell-based; in short: as §1
L5178Y [4] = assay: Cytotoxicity against chemoresistant mouse L5178Y cells expressing human MDR1 gene after 72 hrs by MTT assay; type: ADME, cell-based
In short: (§2)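 L5178Y parental and human MDR1-transfected mouse T-cell lymphoma cells grown in McCoy's 5A with 10% heat-inactivated horse serum at 37 °C, 5% CO2. Cells seeded at 1 × 10^5/mL and given 2-fold serial dilutions in duplicate wells for 72 h. MTT added for 4 h, then SDS overnight, OD 550 nm (ref 630). IC50 from curve fitting over three independent experiments. Selectivity index = IC50(PAR)/IC50(MDR).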

L5178Y [5] = assay: Cytotoxicity against chemosensitive mouse L5178Y cells after 72 hrs by MTT assay; type: cell-based; in short: as §2
[6] = system: P-glycoprotein 1 / MDR1 (Homo sapiens); assay: Selectivity index, ratio of IC50 for chemosensitive mouse L5178Y cells to IC50 for chemoresistant mouse L5178Y cells expressing human MDR1 gene
L5178Y [7] = assay: Toxicity against chemoresistant mouse L5178Y cells expressing human MDR1 gene at >40 uM after 10 mins by flow cytometric analysis; type: cell-based
In short: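 Toxicity during the rhodamine-123 accumulation assay, tested at 2, 20, 40 and 80 μM, was judged from shifts in flow-cytometric forward scatter and side scatter.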

P-gp (ABCB1) = P-gp (ABCB1) (Homo sapiens, UniProt P08183); assay: Inhibition of human Pgp expressed in mouse L5178Y cells assessed as reversal of chemoresistance at 20 uM after 10 mins by flow cytometric analysis; type: cell-based
In short: (§3)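 MDR L5178Y cells preincubated 10 min with compound, then loaded with rhodamine-123 (5.2 μM final) for 20 min at 37 °C and read by flow cytometry. The percentage of cells reverted to a chemosensitive phenotype was obtained by Overton cumulative histogram subtraction, channel by channel.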

[8] = biological target: T1, ATP-dependent translocase ABCB1; assay: Inhibition of human Pgp-mediated rhodamine 123 efflux expressed in mouse L5178Y cells assessed as reversal of chemoresistance after 10 mins by flow cytometric analysis; type: cell-based; in short: as §3

T1 sequence (P08183 whole entry): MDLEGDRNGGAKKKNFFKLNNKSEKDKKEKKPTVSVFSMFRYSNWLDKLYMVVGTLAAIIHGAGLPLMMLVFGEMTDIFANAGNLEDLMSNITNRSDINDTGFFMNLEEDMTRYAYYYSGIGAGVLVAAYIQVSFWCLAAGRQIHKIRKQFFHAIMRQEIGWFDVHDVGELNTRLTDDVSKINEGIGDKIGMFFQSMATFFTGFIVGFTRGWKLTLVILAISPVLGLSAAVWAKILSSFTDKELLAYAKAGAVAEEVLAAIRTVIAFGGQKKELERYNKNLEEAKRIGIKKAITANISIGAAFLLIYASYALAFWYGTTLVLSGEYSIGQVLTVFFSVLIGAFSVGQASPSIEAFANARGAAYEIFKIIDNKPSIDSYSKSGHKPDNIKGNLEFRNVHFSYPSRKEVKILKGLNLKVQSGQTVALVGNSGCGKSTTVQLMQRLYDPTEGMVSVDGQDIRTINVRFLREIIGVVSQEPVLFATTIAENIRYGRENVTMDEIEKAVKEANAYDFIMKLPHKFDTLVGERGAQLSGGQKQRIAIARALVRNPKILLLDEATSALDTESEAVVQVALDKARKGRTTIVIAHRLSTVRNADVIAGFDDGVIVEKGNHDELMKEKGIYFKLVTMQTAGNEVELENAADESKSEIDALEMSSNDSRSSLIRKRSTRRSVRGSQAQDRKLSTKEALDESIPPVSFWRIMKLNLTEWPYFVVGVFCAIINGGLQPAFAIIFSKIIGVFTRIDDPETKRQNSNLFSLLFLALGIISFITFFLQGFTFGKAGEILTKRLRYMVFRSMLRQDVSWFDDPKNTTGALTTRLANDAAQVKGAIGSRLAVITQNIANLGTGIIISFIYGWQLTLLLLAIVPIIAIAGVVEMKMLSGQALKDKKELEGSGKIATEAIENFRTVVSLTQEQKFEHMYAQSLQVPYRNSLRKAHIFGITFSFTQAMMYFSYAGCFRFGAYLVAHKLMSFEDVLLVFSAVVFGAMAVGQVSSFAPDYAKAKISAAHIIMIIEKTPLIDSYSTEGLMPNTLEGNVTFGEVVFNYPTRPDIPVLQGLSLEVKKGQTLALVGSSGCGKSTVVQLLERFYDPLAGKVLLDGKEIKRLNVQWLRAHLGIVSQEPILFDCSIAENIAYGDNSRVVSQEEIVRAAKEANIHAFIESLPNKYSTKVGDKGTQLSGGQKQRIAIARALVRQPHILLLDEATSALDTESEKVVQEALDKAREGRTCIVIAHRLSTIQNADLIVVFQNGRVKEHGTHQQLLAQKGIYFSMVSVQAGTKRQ
P-gp (ABCB1), sequence (P08183 whole entry): as above

CC(=O)O[C@H]1[C@@H](C)C[C@]2(OC(C)=O)C(=O)/C(C)=C/[C@@H]3[C@H](CC/C(C)=C/[C@@H]12)C3(C)C [JOLKINOATE A]
CI [1]: 0.18 | Ratio [2]: 33.76 | Ratio [3]: 1.16 | IC50 (L5178Y [4]): 60.4 µM | IC50 (L5178Y [5]): 38.2 µM | selectivity ratio [6]: 0.6

CCC(=O)O[C@H]1[C@@H](C)C[C@]2(OC(C)=O)C(=O)/C(C)=C/[C@@H]3[C@H](CC/C(C)=C/[C@@H]12)C3(C)C [JOLKINOATE B]
CI [1]: 0.34 | Activity (L5178Y [7]): Toxic | Ratio [2]: 30.64 | Ratio [3]: 2.95 | IC50 (L5178Y [4]): 22.2 µM | IC50 (L5178Y [5]): 18.3 µM | selectivity ratio [6]: 0.8

CCCC(=O)O[C@H]1[C@@H](C)C[C@]2(OC(C)=O)C(=O)/C(C)=C/[C@@H]3[C@H](CC/C(C)=C/[C@@H]12)C3(C)C [JOLKINOATE C]
CI [1]: 0.39 | Activity (L5178Y [7]): Toxic | Ratio [2]: 107.89 | Ratio [3]: 5.15 | IC50 (L5178Y [4]): 26.8 µM | IC50 (L5178Y [5]): 24 µM | selectivity ratio [6]: 0.9

CCCCCCCCCCCC(=O)O[C@H]1[C@@H](C)C[C@]2(OC(C)=O)C(=O)/C(C)=C/[C@@H]3[C@H](CC/C(C)=C/[C@@H]12)C3(C)C [JOLKINOATE D]
CI [1]: 2.02 | Ratio [2]: 25.69 | Ratio [3]: 1.74 | IC50 (L5178Y [4]): 60.3 µM | IC50 (L5178Y [5]): 38.7 µM | selectivity ratio [6]: 0.6

CCCC(C)C(=O)O[C@H]1[C@@H](C)C[C@]2(OC(C)=O)C(=O)/C(C)=C/[C@@H]3[C@H](CC/C(C)=C/[C@@H]12)C3(C)C (stereo not given in full) [JOLKINOATE E]
CI [1]: 0.23 | Activity (L5178Y [7]): Toxic | Ratio [2]: 12.13 | Ratio [3]: 7.14 | IC50 (L5178Y [4]): 18.8 µM | IC50 (L5178Y [5]): 17.2 µM | selectivity ratio [6]: 0.9

CCC(CC)C(=O)O[C@H]1[C@@H](C)C[C@]2(OC(C)=O)C(=O)/C(C)=C/[C@@H]3[C@H](CC/C(C)=C/[C@@H]12)C3(C)C [JOLKINOATE F]
CI [1]: 0.25 | Activity (L5178Y [7]): Toxic | Ratio [2]: 77.25 | Ratio [3]: 4.99 | IC50 (L5178Y [4]): 14.7 µM | IC50 (L5178Y [5]): 14.3 µM | selectivity ratio [6]: 1

CCCCC(CC)C(=O)O[C@H]1[C@@H](C)C[C@]2(OC(C)=O)C(=O)/C(C)=C/[C@@H]3[C@H](CC/C(C)=C/[C@@H]12)C3(C)C (stereo not given in full) [JOLKINOATE G]
CI [1]: 0.31 | Activity (L5178Y [7]): Toxic | Ratio [2]: 52.66 | Ratio [3]: 10.55 | IC50 (L5178Y [4]): 48.9 µM | IC50 (L5178Y [5]): 20.6 µM | selectivity ratio [6]: 0.4

CC(=O)O[C@]12C[C@H](C)[C@H](OC(=O)c3ccccc3)[C@@H]1/C=C(\C)CC[C@H]1[C@@H](/C=C(\C)C2=O)C1(C)C [JOLKINOATE I]
CI [1]: 0.35 | inhibition at 10 min, 20 µM (P-gp (ABCB1)): 70.2% | Ratio [2]: 84.22 | inhibition (INH) [8]: Dose-dependent effect | Ratio [3]: 24.15 | IC50 (L5178Y [4]): 33.1 µM | IC50 (L5178Y [5]): 34.7 µM | selectivity ratio [6]: 1

CC(=O)O[C@]12C[C@H](C)[C@H](OC(=O)c3ccc(C)cc3)[C@@H]1/C=C(\C)CC[C@H]1[C@@H](/C=C(\C)C2=O)C1(C)C [JOLKINOATE J]
CI [1]: 0.26 | Ratio [2]: 56.88 | inhibition (INH) [8]: Dose-dependent effect | Ratio [3]: 21.11 | IC50 (L5178Y [4]): 45.1 µM | IC50 (L5178Y [5]): 41.2 µM | selectivity ratio [6]: 0.9

COc1ccc(C(=O)O[C@H]2[C@@H](C)C[C@]3(OC(C)=O)C(=O)/C(C)=C/[C@@H]4[C@H](CC/C(C)=C/[C@@H]23)C4(C)C)cc1 [JOLKINOATE K]
CI [1]: 0.3 | inhibition at 10 min, 20 µM (P-gp (ABCB1)): 95% | Ratio [2]: 109.17 | inhibition (INH) [8]: Dose-dependent effect | Ratio [3]: 28.09 | IC50 (L5178Y [4]): 32.7 µM | IC50 (L5178Y [5]): 21.7 µM | selectivity ratio [6]: 0.7

CC(=O)O[C@]12C[C@H](C)[C@H](OC(=O)c3cccc(C(F)(F)F)c3)[C@@H]1/C=C(\C)CC[C@H]1[C@@H](/C=C(\C)C2=O)C1(C)C [JOLKINOATE L]
CI [1]: 0.27 | Ratio [2]: 28.66 | Ratio [3]: 9.32 | IC50 (L5178Y [4]): 52.6 µM | IC50 (L5178Y [5]): 44 µM | selectivity ratio [6]: 0.8

CC(=O)O[C@]12C[C@H](C)[C@H](OS(=O)(=O)c3ccccc3)[C@@H]1/C=C(\C)CC[C@H]1[C@@H](/C=C(\C)C2=O)C1(C)C [JOLKINOATE M]
CI [1]: 0.21 | Ratio [2]: 52.77 | inhibition (INH) [8]: Dose-dependent effect | Ratio [3]: 16.06 | IC50 (L5178Y [4]): 15 µM | IC50 (L5178Y [5]): 12.1 µM | selectivity ratio [6]: 0.8

C/C1=C\[C@H]2[C@@H](O)[C@@H](C)C[C@]2(O)C(=O)/C(C)=C/[C@@H]2[C@H](CC1)C2(C)C [JOLKINODIOL]
CI [1]: 0.65 | Ratio [2]: 3.38 | Ratio [3]: 0.84 | IC50 (L5178Y [4]): 48.9 µM | IC50 (L5178Y [5]): 36.4 µM | selectivity ratio [6]: 0.7

CC(=O)O[C@]12C[C@H](C)[C@H](O)[C@@H]1/C=C(\C)CC[C@H]1[C@@H](/C=C(\C)C2=O)C1(C)C [JOLKINOL D]
CI [1]: 0.26 | Ratio [2]: 0.92 | Ratio [3]: 0.79 | IC50 (L5178Y [4]): 99.7 µM | IC50 (L5178Y [5]): 89.9 µM | selectivity ratio [6]: 0.9

Reference: ChEMBL document CHEMBL2311385, “Enhancing macrocyclic diterpenes as multidrug-resistance reversers: structure-activity studies on jolkinol D derivatives” (J Med Chem, 2013)
